Hits are enriched below; roughly 2% of the tested compounds scored in any of these assays.
NR1D1 modulator – modulators of Rev-erb alpha DNA binding, primary screen, biochemical, FITC-DNA, fluorescence polarization, uHTS; Nuclear receptor subfamily 1 group D member 1 (Homo sapiens), P20393; Rev-erbα–FITC-DNA binding, 90 min; activity, % at 10 µM; 370,000 compounds, 0.79% hits; AID 1259318, 2017;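 active = activity above about 14%, limit read from the data; passing the limit was not always enough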;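 note: 0% = DMSO wells with 35 nM protein and 100% = DMSO wells with 750 nM protein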
Neddylation inh – inhibitors of cullin neddylation, primary screen, biochemical, TR-FRET, uHTS, NAE and Ubc12 | NEDD8-conjugating enzyme Ubc12 (Homo sapiens) + NEDD8-activating enzyme E1 regulatory … | calls only at 25 µM | 360,000 compounds, 0.58% hits | AID 651699, 2012; in the data active = inhibition above about 36%
NR2E3 ag-1 – inhibitors of NR2E3-RetCOR corepressor binding, primary screen, NR2E3 agonist project, biochemical, TR-FRET, GST-NR2E3, biotin-RetCOR; 320,000 compounds, 0.12% hits; inhibition of corepressor binding, % at 4.78 µM; 1536-well;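 active = percent inhibition above the cutoff of mean plus 3 SD of all tested compounds, set per screening campaign, cut at about 20% in these data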;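 note: 0% = DMSO wells and 100% = biotin wells as full block of FRET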
Target sequence (Q9Y5X4 whole entry, looked up): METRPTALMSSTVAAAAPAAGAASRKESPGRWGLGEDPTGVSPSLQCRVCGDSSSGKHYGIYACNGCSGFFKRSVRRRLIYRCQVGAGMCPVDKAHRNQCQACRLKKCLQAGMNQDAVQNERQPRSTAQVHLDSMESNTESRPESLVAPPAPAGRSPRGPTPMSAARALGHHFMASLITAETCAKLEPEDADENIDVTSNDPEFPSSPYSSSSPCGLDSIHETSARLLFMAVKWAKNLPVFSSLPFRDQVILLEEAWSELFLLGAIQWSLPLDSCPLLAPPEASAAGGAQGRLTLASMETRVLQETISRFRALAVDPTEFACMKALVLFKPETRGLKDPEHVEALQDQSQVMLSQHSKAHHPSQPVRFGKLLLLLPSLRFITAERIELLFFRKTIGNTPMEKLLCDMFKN
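Material: NR2E3–RetCOR corepressor complex | Quantity: 1.35 nM GST-tagged NR2E3 final | Schedule: 5 h at 4 °C | Replication: Singlicate compound wells | Reagent: RetCOR corepressor, biotinylated, 7 nM | Controls: Biotin wells as high control, 0.6% DMSO wells as low control | Signal: TR-FRET, Eu(K)-anti-GST donor, streptavidin-D2 acceptor, ex 340, em 617/671 nm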
PG9 binder – binders of HIV-1 gp120 antibody PG9, primary screen, biochemical, TR-FRET; HIV-1 gp120 / PG9 antibody interaction; TR-FRET gp120-PG9 antibody binding; inhibition, % at 6.7 µM; 360,000 compounds, 0.43% hits; AID 624416, 2012; in the data active = inhibition above about 8.5%
NR2E3 ag-2 – NR2E3 agonists in two-hybrid cells, primary screen, cell-based, luminescence, CHO-S, Gal4-NCOR/VP16-NR2E3. luciferase. inhibition of corepressor binding, % at 3.98 µM. 360,000 compounds, 0.35% hits;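 active = inhibition above the mean of all tested compounds plus 3 SD, cut at about 70% in these data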;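 note: 0% = DMSO with NR2E3 transfected cells and 100% = cells lacking NR2E3 construct; higher means lower luciferase signal from less NR2E3 corepressor binding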
Neddyl inh conf – blockade of NEDD8 conjugation to cullin – biochemical, TR-FRET, single concentration, confirmation; shares compounds with Neddylation inh; 1,800 compounds, 13% hits; TR-FRET cullin neddylation biochemical assay; calls only at 25 µM; AID 652217, 2013; in the data active = inhibition above about 40%;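 note: neddylation substrate is the cullin 1 ring ligase complex with SKP2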
Starred values were filed as active, the others as inactive; i = inactive; · = not tested or not shown; + = active, no number.

SMILES	NR1D1 modulator	Neddylation inh	NR2E3 ag-1	PG9 binder	NR2E3 ag-2	Neddyl inh conf
COc1ccc2cc(/C(C)=N/NC(=O)C3CC3)ccc2c1	-6.9	+	-2.9	-0.9	-23.8	i
COc1ccc2cc(C#N)c(N3CCOCC3)nc2c1	-6.6	i	-1.5	1.5	-2.2	·
COCCCNC(=O)CCC(=O)Nc1ccc2nc(N3CCOCC3)cc(C)c2c1	0.3	·	-0.5	3.7	-12.5	·
Cc1ccc(-n2c(O)c(/C=N/NC(=O)C3COc4ccccc4O3)c3ccccc3c2=O)cc1 (stereo not given)	5.9	+	0.1	-2.1	-43.1	i
Cc1sc(NC(=O)c2ccco2)c(CN2CCN(c3ccccn3)CC2)c1C	·	+	-0.3	·	-33.2	·
Nc1ccccc1C(=O)NNC(=O)C(=O)/C=C(\O)c1ccccc1	-4.4	+	3.1	-0.7	-80.9	·
COc1ccc(-c2cc(C(=O)NCC(c3ccco3)N(C)C)c3ccccc3n2)cc1OC (stereo not given)	2.0	+	-0.9	0.9	-28.6	i
CC(=O)O[C@H]1CC2CCC3C(CC[C@@]4(C)C3C[C@H]([N+]3(C)CCCCC3)[C@@H]4OC(C)=O)[C@@]2(C)C[C@@H]1[N+]1(C)CCCCC1 (stereo not given in full)	-5.9	·	·	·	·	·
CC1CCCCC1NC(=O)COC(=O)/C=C/c1ccc2c(c1)OCO2 (stereo not given)	1.4	+	-0.1	-0.7	-11.6	i
Cc1cccc(CCNC(=O)c2ccc(Sc3ccccc3Cl)c([N+](=O)[O-])c2)c1	11.9	·	·	·	·	·
COc1cc(/C=C2/SC(=S)NC2=O)ccc1OS(=O)(=O)c1ccc(C)cc1	·	i	-2.7	·	76.7*	·
CCC(NC(=O)c1ccc2c(c1)c(C)c(C)n2Cc1ccc(-c2ccccc2C#N)cc1)c1ccccc1 (stereo not given)	-0.1	·	·	·	·	·
Cc1ccc(C)c(S(=O)(=O)N2CCN(C(=O)[C@@H]3CCCN3C(=O)c3cccs3)CC2)c1	-4.7	i	-2.3	-3.5	1.3	·
CCNC(=S)N/N=C/c1cn(Cc2ccc(F)cc2)c2ccccc12	-0.2	i	-4.3	-1.8	5.9	·
O=C(NC1CCN(Cc2ccccc2)CC1)C1CCN(S(=O)(=O)c2ccc(Cl)cc2)CC1	7.8	i	0.7	-1.6	-1.1	·
N#CC1=C(N)N(c2ccccc2)C(c2ccco2)C1(C#N)C#N (stereo not given)	-0.8	+	2.0	1.6	-12.6	·
COC(=O)c1nn(-c2ccc(-c3ccccc3)cc2)cc1O	-5.2	·	0.8	2.5	77.8*	·
CC(C)S(=O)(=O)C1=NSC2=NC(=O)/C(=C\c3ccc(-c4ccccc4)o3)C(=N)N21	-5.6	+	-3.6	0.1	19.7	·
COc1cccc(N2CCN(CC(=O)NCc3ccccc3C)CC2)c1	-10.1	·	·	·	·	·
Cc1ccc(C(=O)NCCN2C(=O)C3C4C=CC(C4)C3C2=O)cc1 (stereo not given)	-4.9	·	·	·	·	·
COc1cc2ccnc(C=NO)c2cc1OC	4.3	+	·	0.3	-3.3	i
Cc1ccc2sc(=O)[nH]c2c1	-3.8	i	-0.9	1.4	-1.1	·
CCN(Cc1ccccc1)C(=O)C1C2C=CC3(CN(Cc4ccccc4)C(=O)C13)O2 (stereo not given)	-0.6	·	·	·	·	·
CCN(CC)c1ccc(/C=N/NC(=O)Cc2ccc(OC)c(OC)c2)cc1	-5.2	+	-4.4	-4.1	2.0	+
COc1ccc(Cc2nc3ccc(C(=O)N(C)Cc4nccn4C)cc3o2)cc1	2.6	i	·	0.0	-22.0	·
SMILES	NR1D1 modulator	Neddylation inh	NR2E3 ag-1	PG9 binder	NR2E3 ag-2	Neddyl inh conf
COc1ccccc1NC(=O)CSc1nc2ccccc2c(=O)n1C	-1.0	i	5.8	-1.6	15.6	·
CCN(CC)c1ccc(/C=N/NC(=O)c2c(Cl)c(C)nn2C)cc1	3.4	+	-1.6	-2.2	1.8	i
COc1ccc(C(=O)N/N=C/c2sc(N3CCOCC3)nc2-c2ccccc2)cc1OC	-1.7	+	-3.6	-6.6	-11.4	i
O=C(Nc1ccc(F)cc1)Nc1c(-c2ccc(F)cc2)nc2ncccn12	-6.0	·	·	·	·	·
CC(C)(C)c1ccc(C(=O)N2CCN(c3ccc(N4CCOCC4)nn3)CC2)cc1	0.6	+	-3.0	-1.3	19.3	·
COc1ccc(Nc2nnc(-c3ccc(C)cc3)c3ccccc23)cc1C(=O)N1CCCCC1	-4.1	+	0.9	-0.4	33.5	i
CCOC(=O)C1=CCN(S(=O)(=O)c2cccc(Cl)c2)C1c1ccc(Cl)c(Cl)c1 (stereo not given)	-2.7	·	·	-0.1	·	·
CCn1c2ccccc2c2cc(NC(=O)c3cc4c(C)nn(-c5ccccc5)c4s3)ccc21	3.7	·	·	·	·	·
COc1cccc(/C=C2\CC3(OC(=O)c4ccco4)CCCN2C3)c1 (stereo not given)	11.6	·	·	·	·	·
CC1CCCN(C(=O)COC(=O)c2cc(Br)ccc2O)C1 (stereo not given)	8.2	i	·	3.0	-8.3	·
Cc1cc(C)cc(N(CC(=O)NC2CCCC2)C(=O)C2(C)CC(=O)N=C3C=CC=CN32)c1 (stereo not given)	-3.5	+	0.6	-1.0	-10.8	+
Cc1ccc(C(=O)OCC(=O)N2CCC(c3ccccc3)=N2)c(C)c1	-0.8	i	-1.8	-0.7	27.9	·
CCOC(=O)C1CCCN(C2=NC(=O)/C(=C/c3ccc(OC)cc3)S2)C1 (stereo not given)	-6.1	i	-2.6	-3.8	1.3	·
Cc1cc(NC(=O)COc2ccc3ccccc3c2Br)no1	4.2	i	·	10.0*	-11.3	·
Cc1ccc(C(=O)NC2CCCCN(Cc3cccc(Cl)c3)C2=O)c(C)c1 (stereo not given)	6.8	·	·	·	·	·
COC(=O)[C@]12C[C@H](CC(=O)NCC3CCCCC3)C(=O)N(Cc3cccc4ccccc34)C1=C[C@H](C(C)C)O[C@@H]2C1CC1	0.4	·	·	·	·	·
N#CC1=C(N)SC(N)=C(C#N)C1c1cccc(O)c1	0.6	i	5.7	22.1*	-11.8	·
CN(C(=O)COc1cc(=O)n(C)c2ccccc12)c1ccc(Cl)cc1	2.1	i	1.7	0.5	-7.9	·
Cn1c(=O)c2c(nc(NCCc3ccccc3)n2Cc2ccc(F)cc2)n(C)c1=O	-6.8	i	-0.1	1.2	-30.3	·

Screening results as filed in PubChem.
